According to ChEMBL document CHEMBL4033786, “Discovery of Novel 1-Cyclopentenyl-3-phenylureas as Selective, Brain Penetrant, and Orally Bioavailable CXCR2 Antagonists” (J Med Chem, 2018):
Values after ≈ are worked out from the molar mass of the structure shown.

Key:
[1] = tested on: Mus musculus; assay: Antiinflammatory activity in C57Bl/6 mouse air pouch model assessed as inhibition of carrageenan-induced neutrophil infiltration administered po bid starting from day 3 post air reinflation at 4 hrs post carrageenan induction measured on day 6 post last dose; type: functional, organism-based
Summary of the method: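 Male C57Bl/6 mice aged 6–8 weeks received 5 mL air dorsally under pentobarbital on day 0, with 2.5 mL re-inflations on days 3 and 6. Oral dosing of vehicle or 1, 3 or 10 mg/kg BID ran from day 3; on day 6 dosing preceded re-inflation and 1 mL 2% carrageenan. At 4 h the pouch was lavaged with 4 mL PBS, and neutrophils were counted on Giemsa-stained cytospins as % of vehicle. One-way ANOVA with Bonferroni.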

[2] = molecular target: T1, C-X-C chemokine receptor type 2 (Homo sapiens, UniProt P25025); assay: Antagonist activity at TEV protease cleavage site linked GAL4-VP16-fused recombinant human CXCR2 expressed in cells assessed as inhibition of […] human CXCL1-stimulated beta-arrestin recruitment by CCF4-AM-fluorescence based FRET assay; type: cell-based; details: read-out: IC50
T1 sequence (P25025 whole entry): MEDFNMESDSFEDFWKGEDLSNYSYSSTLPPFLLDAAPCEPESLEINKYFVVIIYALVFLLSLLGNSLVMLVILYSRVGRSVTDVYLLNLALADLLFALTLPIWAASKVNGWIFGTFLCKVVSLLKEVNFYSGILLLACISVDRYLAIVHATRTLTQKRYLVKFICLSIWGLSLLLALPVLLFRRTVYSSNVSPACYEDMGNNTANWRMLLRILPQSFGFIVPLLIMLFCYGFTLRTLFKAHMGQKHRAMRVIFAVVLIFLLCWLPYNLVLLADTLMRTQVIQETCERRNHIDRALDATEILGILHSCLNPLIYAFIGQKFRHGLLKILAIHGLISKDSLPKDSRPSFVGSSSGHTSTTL
Summary of the method: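 Stable cell line expressing recombinant human CXCR2 linked to a TEV site and Gal4-VP16. Cells were starved 24 h at 37 °C, 5% CO2, then resuspended at ~200,000 cells/mL. They were given compound in DMSO (concentration-response), stimulated with 80 nM hCXCL1 and incubated overnight at 37 °C. CCF4-AM substrate was then added for 2 h at RT in the dark.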

[3] = Solubility of compound in fasted state simulated intestinal fluid measured after 4 hrs; type: physicochemical
Summary of the method: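 Solubility in FaSSIF, read after 4 h incubation.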

[4] = Fraction unbound in Han-Wistar SOA rat model brain at 2 mg/kg administered via oral gavage by UPLC/MS/MS analysis; type: ADME, organism-based
[5] = Fraction unbound in Han-Wistar SOA rat model blood at 2 mg/kg administered via oral gavage by UPLC/MS/MS analysis; type: ADME, organism-based
[6] = Ratio of brain dose normalized AUC (0 to 7 hrs) to […] dose normalized AUC (0 to 7 hrs), Kp of the compound in Han-Wistar SOA rat model at 2 mg/kg administered via oral gavage by UPLC/MS/MS analysis; type: ADME, organism-based
Summary of the method: (§1)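 Male Han-Wistar rats given a single 2 mg/kg oral gavage as a suspension in DMSO:1% methylcellulose (1:99). Blood was taken by cardiac puncture under isoflurane at 0.25–7 h, diluted 1:3 with water, and brains were homogenized in 3-fold PBS. Samples were extracted by acetonitrile protein precipitation and quantified by UPLC/MS/MS. Kp = brain DNAUC0-7h/blood DNAUC0-7h; Kp,uu = Kp×Fu,br/Fu,bl.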

[7] = Unbound brain-to-blood concentration ratio in Han-Wistar SOA rat model at 2 mg/kg administered via oral gavage by UPLC/MS/MS analysis; type: ADME, organism-based; details: read-out: K(p,uu,brain); summary of the method: as §1
[8] = tested on: Rattus norvegicus; assay: Dose normalized AUC (0 to infinity) in Wistar rat at 0.98 mg/kg, iv measured up to 4 hrs post dose; type: ADME, organism-based; details: in vivo
[9] = Cmax in Wistar rat at 2.41 mg/kg, po measured up to 4 hrs post dose; type: ADME, organism-based; parameters: dose 2.41 mg/kg, route oral; details: in vivo
[10] = Oral bioavailability in Wistar rat at 2.41 mg/kg measured up to 4 hrs after dose; type: ADME, organism-based; details: in vivo
[11] = Volume of distribution at steady state in dog at 0.85 mg/kg, iv measured up to 4 hrs post dose; type: ADME, organism-based, Canis lupus familiaris; details: in vivo, read-out: Vdss
[12] = tested on: Canis familiaris; assay: Dose normalized AUC (0 to infinity) in dog at 0.85 mg/kg, iv measured up to 4 hrs post dose; type: ADME, organism-based, Canis lupus familiaris; details: in vivo
[13] = Cmax in dog at 1.29 mg/kg, po measured up to 4 hrs post dose; type: ADME, organism-based, Canis lupus familiaris; parameters: dose 1.29 mg/kg, route oral; details: in vivo
[14] = tested on: Canis familiaris; assay: Dose normalized AUC (0 to infinity) in dog at 1.29 mg/kg, po measured up to 4 hrs post dose; type: ADME, organism-based, Canis lupus familiaris; details: in vivo
[15] = Oral bioavailability in dog at 1.29 mg/kg measured up to 4 hrs after dose; type: ADME, organism-based, Canis lupus familiaris; details: in vivo
[16] = molecular target: C-C chemokine receptor type 2 (Homo sapiens, UniProt P41597); assay: Agonist activity at CCR2 (unknown origin)
C-C chemokine receptor type 2, sequence (P41597 whole entry): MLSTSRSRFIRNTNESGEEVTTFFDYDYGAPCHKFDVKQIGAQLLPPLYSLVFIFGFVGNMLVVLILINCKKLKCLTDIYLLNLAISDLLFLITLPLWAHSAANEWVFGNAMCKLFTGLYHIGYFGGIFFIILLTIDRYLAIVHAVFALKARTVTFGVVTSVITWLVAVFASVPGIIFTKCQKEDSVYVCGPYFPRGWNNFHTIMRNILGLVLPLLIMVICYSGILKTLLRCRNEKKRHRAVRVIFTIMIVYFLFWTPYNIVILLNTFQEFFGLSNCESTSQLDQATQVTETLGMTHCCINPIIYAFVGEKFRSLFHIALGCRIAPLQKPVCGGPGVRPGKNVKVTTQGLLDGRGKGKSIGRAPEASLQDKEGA
Summary of the method: (§2)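 β-arrestin assays run in both agonist and antagonist modes across a panel of 18 CXC and CC chemokine receptors.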

[17] = molecular target: C-C chemokine receptor type 3 (Homo sapiens, UniProt P51677); assay: Agonist activity at CCR3 (unknown origin); summary of the method: as §2
C-C chemokine receptor type 3, sequence (P51677 whole entry): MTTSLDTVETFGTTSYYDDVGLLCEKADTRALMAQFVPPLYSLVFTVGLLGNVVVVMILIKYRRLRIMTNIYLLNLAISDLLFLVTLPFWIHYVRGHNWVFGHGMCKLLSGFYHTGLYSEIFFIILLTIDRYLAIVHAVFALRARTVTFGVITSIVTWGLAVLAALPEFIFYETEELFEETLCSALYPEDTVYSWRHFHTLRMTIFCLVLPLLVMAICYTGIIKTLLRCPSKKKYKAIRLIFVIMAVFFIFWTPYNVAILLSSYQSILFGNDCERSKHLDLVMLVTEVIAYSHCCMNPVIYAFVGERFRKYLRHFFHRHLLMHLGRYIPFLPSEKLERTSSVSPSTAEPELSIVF

[18] = molecular target: T2, C-C chemokine receptor type 4 (Homo sapiens, UniProt P51679); assay: Agonist activity at CCR4 (unknown origin); summary of the method: as §2
T2 sequence (P51679 whole entry): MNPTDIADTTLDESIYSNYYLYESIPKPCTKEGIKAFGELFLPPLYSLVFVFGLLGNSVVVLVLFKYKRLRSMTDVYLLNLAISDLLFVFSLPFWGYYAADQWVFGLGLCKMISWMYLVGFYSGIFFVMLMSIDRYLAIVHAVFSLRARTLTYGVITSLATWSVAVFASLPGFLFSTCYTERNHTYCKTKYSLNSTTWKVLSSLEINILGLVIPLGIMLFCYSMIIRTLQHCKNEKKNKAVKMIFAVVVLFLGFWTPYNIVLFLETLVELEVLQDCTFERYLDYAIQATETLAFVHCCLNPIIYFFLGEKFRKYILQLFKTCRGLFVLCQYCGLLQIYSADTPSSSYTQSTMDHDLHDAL

[19] = molecular target: C-C chemokine receptor type 5 (Homo sapiens, UniProt P51681); assay: Agonist activity at CCR5 (unknown origin); summary of the method: as §2
C-C chemokine receptor type 5, sequence (P51681 whole entry): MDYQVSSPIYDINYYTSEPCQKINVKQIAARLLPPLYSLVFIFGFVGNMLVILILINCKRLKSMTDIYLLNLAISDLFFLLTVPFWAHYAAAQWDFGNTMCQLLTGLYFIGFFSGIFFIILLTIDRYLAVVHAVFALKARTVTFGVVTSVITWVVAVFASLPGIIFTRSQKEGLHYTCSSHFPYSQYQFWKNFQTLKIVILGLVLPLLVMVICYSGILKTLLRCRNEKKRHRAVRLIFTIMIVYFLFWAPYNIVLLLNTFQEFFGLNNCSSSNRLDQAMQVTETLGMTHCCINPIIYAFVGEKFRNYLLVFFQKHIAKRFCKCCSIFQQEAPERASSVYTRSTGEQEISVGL

[20] = molecular target: Chemerin-like receptor 1 (Homo sapiens, UniProt Q99788); assay: Agonist activity at CMKLR1 (unknown origin); summary of the method: as §2
Chemerin-like receptor 1, sequence (Q99788 whole entry): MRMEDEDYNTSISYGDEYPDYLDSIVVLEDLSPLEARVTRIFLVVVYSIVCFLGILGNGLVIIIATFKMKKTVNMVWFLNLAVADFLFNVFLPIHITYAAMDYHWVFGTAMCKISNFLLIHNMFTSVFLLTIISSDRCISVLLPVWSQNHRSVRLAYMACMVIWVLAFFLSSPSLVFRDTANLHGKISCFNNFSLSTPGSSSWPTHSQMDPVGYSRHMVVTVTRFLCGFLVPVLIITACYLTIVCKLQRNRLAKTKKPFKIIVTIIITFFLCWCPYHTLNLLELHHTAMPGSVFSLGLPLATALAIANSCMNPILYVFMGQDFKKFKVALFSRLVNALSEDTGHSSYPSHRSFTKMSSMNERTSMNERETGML

[21] = molecular target: T3, C-X-C chemokine receptor type 1 (Homo sapiens, UniProt P25024); assay: Agonist activity at CXCR1 (unknown origin)
T3 sequence (P25024 whole entry): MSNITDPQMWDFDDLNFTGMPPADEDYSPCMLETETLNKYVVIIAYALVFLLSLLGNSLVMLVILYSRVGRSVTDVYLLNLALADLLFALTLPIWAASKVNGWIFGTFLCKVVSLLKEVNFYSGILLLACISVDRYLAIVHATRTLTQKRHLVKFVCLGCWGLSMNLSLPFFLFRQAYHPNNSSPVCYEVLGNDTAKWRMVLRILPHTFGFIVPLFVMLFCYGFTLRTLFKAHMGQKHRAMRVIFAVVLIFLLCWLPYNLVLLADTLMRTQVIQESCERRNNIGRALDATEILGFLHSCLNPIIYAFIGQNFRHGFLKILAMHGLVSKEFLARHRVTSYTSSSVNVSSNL
Summary of the method: (§3)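 Part of an 18-receptor CXC/CC chemokine receptor panel, each receptor run in β-arrestin recruitment assays in both agonist and antagonist modes.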

[22] = molecular target: T4, C-X-C chemokine receptor type 5 (Homo sapiens, UniProt P32302); assay: Agonist activity at CXCR5 (unknown origin); summary of the method: as §2
T4 sequence (P32302 whole entry): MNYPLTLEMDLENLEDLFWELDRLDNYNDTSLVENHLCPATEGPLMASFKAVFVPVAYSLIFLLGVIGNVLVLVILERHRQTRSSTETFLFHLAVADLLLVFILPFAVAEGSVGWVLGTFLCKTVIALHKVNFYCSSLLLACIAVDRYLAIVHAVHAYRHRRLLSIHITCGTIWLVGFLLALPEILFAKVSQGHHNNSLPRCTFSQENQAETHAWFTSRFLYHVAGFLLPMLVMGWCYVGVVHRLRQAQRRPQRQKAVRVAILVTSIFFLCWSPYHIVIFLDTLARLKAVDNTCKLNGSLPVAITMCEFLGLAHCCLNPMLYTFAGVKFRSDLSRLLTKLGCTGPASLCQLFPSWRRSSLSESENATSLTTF

[23] = molecular target: Atypical chemokine receptor 3 (Homo sapiens, UniProt P25106); assay: Agonist activity at CXCR7 (unknown origin); summary of the method: as §2
Atypical chemokine receptor 3, sequence (P25106 whole entry): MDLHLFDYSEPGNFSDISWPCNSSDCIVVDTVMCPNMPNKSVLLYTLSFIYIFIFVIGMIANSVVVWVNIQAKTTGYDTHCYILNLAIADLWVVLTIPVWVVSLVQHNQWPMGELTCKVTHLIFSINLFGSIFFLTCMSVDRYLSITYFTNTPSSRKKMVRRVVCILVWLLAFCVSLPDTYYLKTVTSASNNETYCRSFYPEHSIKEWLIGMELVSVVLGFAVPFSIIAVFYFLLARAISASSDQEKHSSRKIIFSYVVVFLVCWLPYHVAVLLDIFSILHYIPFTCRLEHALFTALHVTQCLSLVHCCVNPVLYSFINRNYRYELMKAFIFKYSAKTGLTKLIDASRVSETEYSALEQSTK

[24] = molecular target: T2, C-C chemokine receptor type 4; assay: Antagonist activity at CCR4 (unknown origin); summary of the method: as §2
[25] = molecular target: T3, C-X-C chemokine receptor type 1; assay: Antagonist activity at CXCR1 (unknown origin); summary of the method: as §3
[26] = molecular target: C-X-C chemokine receptor type 4 (Homo sapiens, UniProt P61073); assay: Antagonist activity at CXCR4 (unknown origin); summary of the method: as §2
C-X-C chemokine receptor type 4, sequence (P61073 whole entry): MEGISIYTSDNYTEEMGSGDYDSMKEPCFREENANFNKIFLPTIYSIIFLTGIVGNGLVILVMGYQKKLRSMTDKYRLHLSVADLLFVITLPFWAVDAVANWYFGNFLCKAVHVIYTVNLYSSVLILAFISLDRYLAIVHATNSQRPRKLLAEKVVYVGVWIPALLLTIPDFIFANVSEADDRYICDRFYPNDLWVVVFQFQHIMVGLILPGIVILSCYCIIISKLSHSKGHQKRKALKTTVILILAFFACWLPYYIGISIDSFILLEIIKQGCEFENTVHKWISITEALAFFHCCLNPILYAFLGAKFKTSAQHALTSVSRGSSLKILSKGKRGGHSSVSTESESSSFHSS

[27] = molecular target: T4, C-X-C chemokine receptor type 5; assay: Antagonist activity at CXCR5 (unknown origin); summary of the method: as §2
[28] = molecular target: C-X-C chemokine receptor type 6 (Homo sapiens, UniProt O00574); assay: Antagonist activity at CXCR6 (unknown origin); summary of the method: as §2
C-X-C chemokine receptor type 6, sequence (O00574 whole entry): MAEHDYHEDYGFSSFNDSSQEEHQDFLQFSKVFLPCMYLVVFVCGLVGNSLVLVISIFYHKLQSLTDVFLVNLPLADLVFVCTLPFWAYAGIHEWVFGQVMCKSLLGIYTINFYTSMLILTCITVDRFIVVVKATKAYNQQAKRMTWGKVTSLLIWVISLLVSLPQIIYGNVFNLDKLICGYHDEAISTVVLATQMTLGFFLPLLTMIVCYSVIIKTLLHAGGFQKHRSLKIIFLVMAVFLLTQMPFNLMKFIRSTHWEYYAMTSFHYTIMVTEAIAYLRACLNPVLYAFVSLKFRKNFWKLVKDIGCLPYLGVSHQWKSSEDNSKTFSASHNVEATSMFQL

[29] = tested on: Rattus norvegicus; assay: Antiinflammatory activity in Wistar rat air pouch model assessed as inhibition of carrageenan-induced neutrophil infiltration administered po bid starting from day 3 post air reinflation at 4 hrs post carrageenan induction measured on day 6 post last dose; type: functional, organism-based
Summary of the method: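 Male Wistar rats aged 8–10 weeks received 20 mL air, then 10 mL re-inflations on days 3 and 6. Oral dosing of vehicle or 1, 3 or 10 mg/kg BID ran from day 3, given on day 6 just before re-inflation and 1 mL 2% carrageenan. Pouch lavage (4 mL PBS) was taken at 4 h, and neutrophils were counted on Giemsa-stained cytospins as % of vehicle.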

[30] = Intrinsic clearance in rat hepatocytes; type: ADME, cell-based, Hepatocyte

## CC1=CCC[C@H]1NC(=O)Nc1ccc(Cl)c(S(=O)(=O)[C@@]2(C)CCOC2)c1O
[1]
  inhibition: Dose-dependent effect
[2]
  IC50: 0.0052 µM
[3]
  solubility at 4 h: 21 µg/mL (≈ 50.6 µM)
[4]
  fraction unbound: 0.123
[5]
  fraction unbound: 0.027
[6]
  Kp: 0.14
[7]
  Kp uu: 0.63
[8]
  AUC/dose: 1829 ng·h/mL/mg/kg
[9]
  Cmax: 452 ng/mL
[10]
  bioavailability: 47%
[11]
  Vd: 0.88 L/kg
[12]
  AUC/dose: 2996 ng·h/mL/mg/kg
[13]
  Cmax: 728 ng/mL
[14]
  AUC/dose: 2298 ng·h/mL/mg/kg
[15]
  bioavailability: 76%
[16]
  EC50: > 10 µM
[17]
  EC50: > 10 µM
[18]
  EC50: > 10 µM
[19]
  EC50: > 10 µM
[20]
  EC50: > 10 µM
[21]
  EC50: > 10 µM
[22]
  EC50: > 10 µM
[23]
  EC50: > 10 µM
[24]
  IC50: > 10 µM
[25]
  IC50: 3.8 µM
[26]
  IC50: > 10 µM
[27]
  IC50: > 10 µM
[28]
  IC50: > 10 µM
[29]
  inhibition: Dose-dependent effect
[30]
  CLH: 7.7 mL/min/g
